The nature of experiment [1]: Selectivity index, ratio of IC50 for human BJ cells to IC50 for human BJ cells transformed with hTert, small t, shRNAs against p53 and pRb and H-RasV12-ER. The format is functional. In a few lines: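 Normal BJ fibroblasts and transformed BJ fibroblasts were grown at 37 °C in 5% CO₂ with 10% FBS, seeded at 2.5×10^3 cells/well for 24 h, then treated for 72 h at 0.5% v/v final DMSO. MTT at 0.5 mg/mL was added for 3 h, formazan was dissolved in DMSO and absorbance read at 570 nm. IC50 came from sigmoidal fits of three independent determinations. The index is normal-cell IC50 over transformed-cell IC50.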

Experiment [2] in a line: Antiproliferative activity against human SNU620 cells after 72 hrs by MTT assay. The format is functional. Conditions: SNU620, 72 h. In short, it runs like this:
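Cells cultured at 37 °C, 5% CO₂ in medium with 10% FBS and penicillin/streptomycin, used within 12-20 passages. Seeded at 2.5×10^3 cells/well for 24 h, then compound added from DMSO stocks at 200-fold final concentration (final DMSO 0.5% v/v). After 72 h, 0.5 mg/mL MTT for 3 h, formazan dissolved in DMSO, A570 read. IC50 from sigmoidal fit; three independent determinations.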

Molecules are shown by their SMILES.

What is called GI50 is the concentration giving 50% growth inhibition. Higher therefore signals less potent growth inhibition. Consider `N#C/C(=C\c1cccc2cnccc12)c1c[nH]c2ccccc12`, for which the “Ratio IC50” value in experiment [1] came to 8.5. Further, halving of growth in experiment [2] (GI50) required 1 µM.

The values are drawn from ChEMBL document CHEMBL4270554, “Discovery of the cancer cell selective dual acting anti-cancer agent (Z)-2-(1H-indol-3-yl)-3-(isoquinolin-5-yl)acrylonitrile (A131)” (Eur J Med Chem, 2018).
